The values below come from PubChem BioAssay.

The nature of assay [1]: hit retest on RPL19A-GFP reporter strain – cell-based, S. cerevisiae, flow cytometry, cherry picks, mother/daughter gates, confirmation (AID 2270;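 active = GFP response below 50% of the DMSO control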). The conditions noted are these: 3 h, at 10 µM, stronger effect = lower value, 100 = same GFP as DMSO wells.
Assay [2] is described as follows: yeast TOR pathway reporter LAP4-GFP change – cell-based, cherry picks, flow cytometry, mother/daughter gates, confirmation (AID 2271;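 active = GFP response above 150% of the DMSO control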;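 also: ratio of sample to DMSO plate mean so 100% equals DMSO level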). To be noted: S. cerevisiae LAP4-GFP strain, 3 h, at 10 µM, stronger effect = higher value, 100 means same as DMSO control. Summed up: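 System: GFP-fusion yeast strain; Incubation: compound exposure 3 h at 30 °C, end-over-end rotation; Measured by: GFP by flow cytometry; Read-out: median GFP fluorescence as percent of plate-mean DMSO wells; Medium: synthetic complete (SC) yeast growth medium; Compound: single test-compound dose, 10 µM final; Benchmarks: DMSO-only negative wells, rapamycin 400 ng/mL positive wells.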
Background: In flow cytometry, cells or beads pass a laser one at a time.

Assay [3] in a line: TOR pathway reporter MEP2-GFP, retest of hits – S. cerevisiae, flow cytometry GFP, cherry picks, confirmation (AID 2272;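 active = GFP response above 150% of the DMSO control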;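 also: ratio of well signal to plate DMSO mean so 100% equals DMSO level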). The conditions noted are these: S. cerevisiae MEP2-GFP strain, 3 h, at 10 µM, stronger effect = higher value.
A short description of assay [4]: yeast AGP1-GFP fluorescence change, single-dose – cell-based, flow cytometry, S. cerevisiae, cherry picks, confirmation (AID 2273).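 Also: median GFP channel fluorescence over the whole cell population gate.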 The conditions noted are these: S. cerevisiae AGP1-GFP strain, 3 h, at 10 µM.
Assay [5] in a line: TOR pathway CIT2 reporter hit retest – S. cerevisiae, GFP fusion, cherry picks, mother/daughter gates, confirmation (AID 2274). To be noted: S. cerevisiae CIT2-GFP strain, flow cytometry, 3 h, at 10 µM, stronger effect = higher value.
The mark [6] stands for this setting: measured here: daughter cell gate.
[7] abbreviates: measured here: mother cell gate.
Setting [8] is: measured here: daughter cell gate response.
The mark [9] stands for this setting: measured here: mother cell gate response.

Activity calls are given as the source filed them.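 The calls were made as follows, unless noted: active = GFP response above 150% of the DMSO level; inconclusive = fewer than 70 events counted for a yeast strain; inactive = the rest.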

For the molecule `O=C(c1ccc([N+](=O)[O-])o1)N1CCN(c2nc3ccc(F)cc3s2)CC1`, the GFP response vs DMSO in assay [1] is 99.8% (inactive); in assay [1] (setting [6]), 100%; in assay [1] (setting [7]), 98.4%; in assay [3] it was 105% (inactive). Also, the GFP response relative to DMSO is 111% (inactive) in assay [2], 109% in assay [2] (setting [8]) and 115% in assay [2] (setting [9]). Further, the GFP response, % of DMSO was 87.7% (inactive) in assay [4], 101% (inactive) in assay [5], 103% in assay [5] (setting [6]) and 96.1% in assay [5] (setting [7]).
As for `O=C(Nc1cc(Sc2ccccn2)cc([N+](=O)[O-])c1)c1cccc(F)c1`, the GFP response vs DMSO in assay [1] was 96.9% (inactive); in assay [1] (setting [6]), 96.1%; in assay [1] (setting [7]) it was 95.9%; in assay [3] it was 106% (inactive). The GFP response relative to DMSO in assay [2] is 101% (inactive); in assay [2] (setting [8]) it was 96%; in assay [2] (setting [9]) it was 102%. The GFP response, % of DMSO was 95.7% (inactive) in assay [4], 97.2% (inactive) in assay [5], 95.8% in assay [5] (setting [6]) and 94.9% in assay [5] (setting [7]).
With `CCOc1ccccc1NC(=O)c1nc(S(=O)(=O)Cc2cccc(C)c2)ncc1Cl`, the GFP response vs DMSO in assay [1] was 101% (inactive); in assay [1] (setting [6]), 100%; in assay [1] (setting [7]) it was 101%; in assay [3], 100% (inactive). Besides, the values for the GFP response relative to DMSO in assay [2], in assay [2] (setting [8]) and in assay [2] (setting [9]) were 101% (inactive), 102% and 103%, respectively. Besides, the GFP response, % of DMSO in assay [4] is 101% (inactive); in assay [5] it was 97.8% (inactive); in assay [5] (setting [6]), 96.5%; in assay [5] (setting [7]), 98.7%.
As to `Cc1cccc(CS(=O)(=O)c2ncc(Cl)c(C(=O)Nc3c(C)cccc3C)n2)c1`, the GFP response vs DMSO in assay [1] is 106% (inactive); in assay [1] (setting [6]), 98.6%; in assay [1] (setting [7]), 107%; in assay [3], 105% (inactive). Besides, the GFP response relative to DMSO in assay [2] is 106% (inactive); in assay [2] (setting [8]), 101%; in assay [2] (setting [9]), 107%. In addition, the GFP response, % of DMSO in assay [4] is 99.4% (inactive); in assay [5], 100% (inactive); in assay [5] (setting [6]) it was 97.4%; in assay [5] (setting [7]), 101%.
Turning to `Cc1ccc2c(c1)c(/C=C/c1cc[n+](C)cc1)c(C)n2C`, the GFP response vs DMSO in assay [1] was 107% (inactive); in assay [1] (setting [6]) it was 109%; in assay [1] (setting [7]), 108%; in assay [3], 226% (active). The results for the GFP response relative to DMSO in assay [2], in assay [2] (setting [8]) and in assay [2] (setting [9]) were 178% (active), 194% and 173%, respectively. For the same molecule, the GFP response, % of DMSO in assay [4] is 114% (inactive); in assay [5], 184% (active); in assay [5] (setting [6]), 191%; in assay [5] (setting [7]) it was 177%.
Consider `Cc1cccc(C)c1OCCOC(=O)c1n[nH]c2ccccc12`, for which the GFP response vs DMSO in assay [1] was 98.8% (inactive); in assay [1] (setting [6]) it was 97%; in assay [1] (setting [7]), 100%; in assay [3], 106% (inactive). For the same molecule, the GFP response relative to DMSO in assay [2] is 96.5% (inactive); in assay [2] (setting [8]), 93.6%; in assay [2] (setting [9]), 82.8%. For the same molecule, the GFP response, % of DMSO in assay [4] is 91.9% (inactive); in assay [5], 95% (inactive); in assay [5] (setting [6]), 96.4%; in assay [5] (setting [7]), 93.3%.
`Cc1nn2c(NCCCN3CCOCC3)c3c(nc2c1-c1ccccc1)CCC3`: the GFP response vs DMSO in assay [1] is 101% (inactive); in assay [1] (setting [6]), 102%; in assay [1] (setting [7]) it was 101%; in assay [3], 99% (inactive). Further, the GFP response relative to DMSO in assay [2] was 98.2% (inactive); in assay [2] (setting [8]), 97.5%; in assay [2] (setting [9]), 98.4%. For the same molecule, the GFP response, % of DMSO was 103% (inactive) in assay [4], 100% (inactive) in assay [5], 101% in assay [5] (setting [6]) and 101% in assay [5] (setting [7]).
Turning to `CNC(=O)/C(C#N)=C/c1c(N(Cc2ccccc2)Cc2ccccc2)nc2ccccn2c1=O`, the GFP response vs DMSO in assay [1] is 97.3% (inactive); in assay [1] (setting [6]) it was 98.1%; in assay [1] (setting [7]), 96.9%; in assay [3], 93.1% (inactive). Moreover, the results for the GFP response relative to DMSO in assay [2], in assay [2] (setting [8]) and in assay [2] (setting [9]) were 100% (inactive), 99% and 101%, respectively. Further, the GFP response, % of DMSO in assay [4] is 104% (inactive); in assay [5] it was 100% (inactive); in assay [5] (setting [6]), 101%; in assay [5] (setting [7]), 99.3%.
With `CCOC(=O)c1ccc(NC(=O)CCc2nc(-c3ccc(C)cc3)no2)cc1`, the GFP response vs DMSO in assay [1] was 101% (inactive); in assay [1] (setting [6]), 102%; in assay [1] (setting [7]) it was 100%; in assay [3] it was 107% (inactive). In addition, the results for the GFP response relative to DMSO in assay [2], in assay [2] (setting [8]) and in assay [2] (setting [9]) were 98.2% (inactive), 99.1% and 98.4%, respectively. The GFP response, % of DMSO was 100% (inactive) in assay [4], 91.5% (inactive) in assay [5], 90.2% in assay [5] (setting [6]) and 93.2% in assay [5] (setting [7]).
`CCOC(=O)c1cc2c(=O)n3ccccc3nc2n(CCOC)c1=NC(=O)C(C)(C)C`: the GFP response vs DMSO was 99.4% (inactive) in assay [1], 99.1% in assay [1] (setting [6]), 97.3% in assay [1] (setting [7]) and 99% (inactive) in assay [3]. The GFP response relative to DMSO in assay [2] was 94.4% (inactive); in assay [2] (setting [8]), 92.6%; in assay [2] (setting [9]), 94.1%. The GFP response, % of DMSO is 103% (inactive) in assay [4], 94.4% (inactive) in assay [5], 93.8% in assay [5] (setting [6]) and 93.2% in assay [5] (setting [7]).
Consider `CC(C)n1c(=S)[nH]c2c1c(=O)[nH]c(=O)n2C`, for which the GFP response vs DMSO was 98.8% (inactive) in assay [1], 97.3% in assay [1] (setting [6]), 99.8% in assay [1] (setting [7]) and 100% (inactive) in assay [3]. In addition, the GFP response relative to DMSO in assay [2] was 99.8% (inactive); in assay [2] (setting [8]), 102%; in assay [2] (setting [9]), 101%. The GFP response, % of DMSO in assay [4] was 104% (inactive); in assay [5], 100% (inactive); in assay [5] (setting [6]) it was 99.7%; in assay [5] (setting [7]), 102%.
Take `Cc1ccc(/C=C2/NC(=O)N(Cc3ccccc3)C2=O)o1`: the GFP response vs DMSO was 98.4% (inactive) in assay [1], 99.8% in assay [1] (setting [6]), 98.8% in assay [1] (setting [7]) and 101% (inactive) in assay [3]. Also, the GFP response relative to DMSO was 112% (inactive) in assay [2], 110% in assay [2] (setting [8]) and 113% in assay [2] (setting [9]). Further, the GFP response, % of DMSO was 101% (inactive) in assay [4], 103% (inactive) in assay [5], 105% in assay [5] (setting [6]) and 101% in assay [5] (setting [7]).
For the molecule `CCc1nn2c(N3CCOCC3)cc(C)nc2c1-c1ccc(F)cc1`, the GFP response vs DMSO in assay [1] was 99.8% (inactive); in assay [1] (setting [6]), 99.8%; in assay [1] (setting [7]) it was 98.4%; in assay [3], 106% (inactive). For the same molecule, the GFP response relative to DMSO in assay [2] was 104% (inactive); in assay [2] (setting [8]), 104%; in assay [2] (setting [9]), 104%. Further, the GFP response, % of DMSO in assay [4] is 98.6% (inactive); in assay [5] it was 95.8% (inactive); in assay [5] (setting [6]) it was 101%; in assay [5] (setting [7]), 94.9%.
In the case of `O=C1c2ccccc2C(=O)N1OS(=O)(=O)c1ccc(F)cc1`, the GFP response vs DMSO was 74% (inactive) in assay [1], 89.4% in assay [1] (setting [6]), 61.9% in assay [1] (setting [7]) and 103% (inactive) in assay [3]. The GFP response relative to DMSO was 127% (inactive) in assay [2], 129% in assay [2] (setting [8]) and 129% in assay [2] (setting [9]). Also, the GFP response, % of DMSO in assay [4] was 102% (inactive); in assay [5], 121% (inactive); in assay [5] (setting [6]) it was 103%; in assay [5] (setting [7]) it was 99.7%.
With `COc1ccc(N2C(=O)C(Cl)=C(Nc3ccccc3OC)C2=O)cc1`, the GFP response vs DMSO in assay [1] is 101% (inactive); in assay [1] (setting [6]), 98.4%; in assay [1] (setting [7]), 102%; in assay [3], 105% (inactive). The figures for the GFP response relative to DMSO in assay [2], in assay [2] (setting [8]) and in assay [2] (setting [9]) were 98.2% (inactive), 94.2% and 98.4%, respectively. The GFP response, % of DMSO was 98% (inactive) in assay [4], 97.3% (inactive) in assay [5], 97.4% in assay [5] (setting [6]) and 98.1% in assay [5] (setting [7]).
